This is a sample that favours compounds with a hit; in the whole collection about 2.7% have one here.
PP1 counter: PP1-alpha phosphatase inhibitors, primary screen, counter-screen for PP5 inhibitor project, biochemical, fluorescence, OMFP substrate, single point; Serine/threonine-protein phosphatase PP1-alpha catalytic subunit (Homo sapiens), P62136; purified PP1alpha; inhibition, % at 6.7 µM; actives 0.9% (n = 320,000); AID 2235, 2010;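 active = inhibition above the mean inhibition of all tested compounds plus 3 SD, computed separately for each screening campaign, cut at about 15% in these data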
NadD inh: inhibitors of S. aureus NadD, primary screen, biochemical, colorimetric, uHTS; inhibition, % at 20 µM; Nicotinate-nucleotide adenylyltransferase NadD (Staphylococcus aureus N315); actives 0.78% (n = 360,000); purified NadD enzyme, colorimetric absorbance read-out; in the data active = inhibition above about 26%
CSN inh: inhibitors of CSN-mediated cullin deneddylation, primary screen, biochemical, fluorescence polarization, uHTS. inhibition, % at 12.5 µM. Purified CSN, SCF-Nedd8-OG deneddylation. actives 0.38% (n = 360,000). COP9 signalosome complex subunit 5 (Homo sapiens), Q92905. AID 651999, 2013;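 active = pattern-corrected inhibition above about 35%, with an unprinted fluorescence ratio check between 0.5 and 1.5, limit read from the data, passing the limit was not always enough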;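 also: 0% = enzyme with substrate and 100% = substrate without enzyme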
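Test system: Human Csn5 produced in HEK293T cells | Compound: 12.5 µM single point | Times: 90 min, room temperature | Signal: Fluorescence polarization readout | Read-out basis: % inhibition of substrate cleavage by Csn5 | Controls: no-enzyme wells high, enzyme-with-substrate wells low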
Rpn11 inh: Rpn11 (PSMD14) deubiquitinase inhibitors, primary screen, biochemical, fluorescence polarization, uHTS; human 26S proteasome, Ub4-pepOG fluorescence polarization; 20S core pre-blocked with epoxomicin; AID 588493, 2011; actives 0.59% (n = 360,000); 26S proteasome non-ATPase regulatory subunit 14 (Homo sapiens), O00487; inhibition, % at 20 µM;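 active = inhibition at 20 µM, scaled to each plate's controls, above about 33%, limit read from the data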
TPT1 inh: Candida albicans TPT1 enzyme inhibitors, primary screen, biochemical, fluorescence polarization. recombinant caTPT1, FP RNA substrate dephosphorylation. inhibition, % at 5 µM. actives 0.81% (n = 300,000);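 active = inhibition above the mean of all tested compounds plus 3 SD, set per screening campaign, cut at about 24% in these data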;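 also: plate controls were DMSO alone for no effect and ferristatin control at 100 nM for full effect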
HNF4A DNA FP: change in binding of human HNF4A to DNA, primary screen, biochemical, fluorescence polarization, FITC-DNA; actives 0.3% (n = 360,000); AID 1224865, 2016; activity change, % at 10 µM; 1 h; Hepatocyte nuclear factor 4-alpha (Homo sapiens), P41235; in the data active = activity change above about 30%, passing the limit was not always enough
PP1 confirm: PP1 phosphatase inhibitors, confirmation, biochemical, fluorescence, OMFP substrate, triplicate; shares compounds with PP1 counter; actives 52% (n = 1,900); inhibition, % at 6.7 µM; AID 2358, 2010; purified PP1alpha;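 active = mean PP1 inhibition above a set limit taken from the earlier primary screen, cut at about 15% in these data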
PP5 counter: PP5 phosphatase inhibition by PP1 hits, confirmation, counter-screen for PP1 inhibitor project, biochemical, fluorescence, triplicate | purified PP5c, OMFP fluorescence | actives 4% (n = 1,900) | shares compounds with PP1 counter | inhibition, % at 6.7 µM | AID 2360, 2010;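 active = mean PP5 inhibition over triplicate wells above about 9.5% taken from the earlier PP1 screen, limit read from the data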
Target sequence (P53041 whole entry, looked up): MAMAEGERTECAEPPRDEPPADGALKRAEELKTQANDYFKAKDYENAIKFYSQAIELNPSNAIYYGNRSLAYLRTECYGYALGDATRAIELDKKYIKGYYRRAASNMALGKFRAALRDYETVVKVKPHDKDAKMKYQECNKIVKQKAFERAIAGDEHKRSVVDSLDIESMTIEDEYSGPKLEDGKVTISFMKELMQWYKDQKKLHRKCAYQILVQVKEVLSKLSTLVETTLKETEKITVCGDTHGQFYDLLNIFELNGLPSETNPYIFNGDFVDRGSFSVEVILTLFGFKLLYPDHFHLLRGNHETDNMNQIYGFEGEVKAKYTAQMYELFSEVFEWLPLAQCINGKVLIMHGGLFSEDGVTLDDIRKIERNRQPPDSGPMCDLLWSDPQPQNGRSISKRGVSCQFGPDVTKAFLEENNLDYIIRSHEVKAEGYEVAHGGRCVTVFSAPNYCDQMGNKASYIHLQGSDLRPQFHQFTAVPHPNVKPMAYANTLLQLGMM
* = called active by the depositor; . = no result shown.

SMILES | PP1 counter | NadD inh | CSN inh | Rpn11 inh | TPT1 inh | HNF4A DNA FP | PP1 confirm | PP5 counter
CCCn1c(C(C)Nc2nc(-c3ccc(C)cc3)cs2)nc2cc(Cl)c(Cl)cc21 (centres undefined) | -2.5 | 16.6 | -4.2 | 2.2 | -0.5 | 4.1 | . | .
Cc1c(C(=O)N2CCCC2)c(S(=O)(=O)N2CCN(c3ccccc3F)CC2)c(C)n1C | 1.9 | -2.2 | -2.9 | -5.3 | 2.8 | 1.9 | . | .
CNC(=O)/C(C#N)=C/c1ccc(-c2ccc(Cl)cc2)o1 | 20.1* | -5.2 | -2.1 | 1.6 | -4.5 | -0.3 | 15.8* | -3.4
CCOC(=O)c1cc2c(=O)n3ccccc3nc2n(Cc2ccco2)c1=NC(=O)c1ccccc1OC | 3.0 | 28.1 | 2.4 | 14.4 | 5.2 | -0.7 | . | .
CCCCCc1cc(=O)c2ccccc2o1 | . | -2.3 | -3.1 | 6.7 | . | 3.4 | . | .
CC(C)c1ccc2c(c1)C(N1CCNCC1)Cc1ccc(F)cc1S2 (centres undefined) | 19.4* | . | . | . | -1.9 | . | -1.1 | -0.9
CSc1ccc(CN2CCC(N3CCC(C(=O)NC4CC4)CC3)CC2)cc1 | . | 3.7 | 0.6 | 3.9 | . | 1.4 | . | .
Cc1ccccc1-n1nc2c(c1NC(=O)c1ccco1)CS(=O)(=O)C2 | -3.7 | 1.7 | 4.0 | -1.6 | -1.8 | 0.1 | . | .
CCCOc1ccc(NC(=O)c2c(-c3ccccc3)noc2C)cc1 | -5.3 | -6.5 | -8.0 | -3.9 | -2.0 | -2.2 | . | .
O=C(Nc1nc(-c2ccccn2)cs1)c1ccc(F)c(S(=O)(=O)N2CCOCC2)c1 | 30.4* | 20.9 | -0.4 | 2.2 | . | 4.2 | 37.1* | 2.4
Cc1cc(/C=N/NC(N)=S)c(C)n1-c1cccc(Cl)c1 | 60.1* | 0.1 | 0.8 | -1.3 | 5.2 | -2.4 | 1.4 | 0.5
COc1ccc(-c2nnc(NC(=O)c3ccc(S(=O)(=O)N4COCC4(C)C)cc3)o2)cc1 | 29.7* | 20.7 | 4.4 | 1.0 | 0.1 | -0.6 | 28.7* | -1.1
Cc1cc([N+](=O)[O-])cc(C)c1OCC(=O)N/N=C/c1ccc(OC(=O)c2ccccc2)cc1 | 5.3 | 20.0 | -0.3 | 11.2 | 1.2 | 1.5 | . | .
Cc1ccc(Sc2ncccc2C(=O)NCC(c2ccc(F)cc2)N2CCOCC2)cc1C (centres undefined) | -0.3 | 1.2 | 4.5 | 4.9 | -3.0 | -0.5 | . | .
CCN(CC)S(=O)(=O)c1ccc(N2CCCC2)c(NC(=O)CN2C(=O)NC3(CCCC3)C2=O)c1 | 20.8* | 3.4 | 3.2 | 0.7 | -0.1 | 5.4 | 0.5 | -5.3
O=C(/C=C/c1cn(-c2ccccc2)nc1-c1ccccc1)Nc1ccc(C(=O)O)cc1 | 19.2* | 6.2 | -4.0 | 7.3 | -0.5 | -3.4 | 9.2 | 4.0
O=C(NN1CCOCC1)c1ccc(F)cc1 | 20.2* | -6.4 | 2.5 | 7.5 | 1.2 | 1.5 | -5.6 | -5.9
Cc1cc(/C=N/NC(N)=S)c(C)n1-c1ccc(Cl)cc1 | 0.3 | 3.6 | 1.0 | 2.0 | 13.3 | -1.4 | . | .
O=C1C(=O)N(c2cccc(Cl)c2)C(c2ccccc2[N+](=O)[O-])/C1=C(\O)c1ccccc1 (centres undefined) | -183.7 | 6.4 | 0.4 | -6.6 | 1.5 | 12.7 | 2.1 | -1.6
CCOC(=O)c1cc(-c2ccccc2)nc2c1c(C)nn2-c1ccccn1 | 30.6* | 14.4 | 4.0 | 4.5 | -1.5 | -0.8 | 31.5* | -3.0
O=C(CSc1nnc2c(n1)[nH]c1ccccc12)NCc1ccccc1F | 22.5* | -3.7 | 6.0 | -3.6 | -0.5 | 3.1 | -2.2 | -5.8
C#CCOCCOCCOCCNc1nc(N2CCN(C(=O)CCCCCCCCCCNC(=O)[C@H]([C@@H](C)CC)n3cc(CCCCN=C(N)N)nn3)CC2)nc(N2CCN(C(=O)CCCCCCCCCCNC(=O)[C@H](CCCCN)n3cc(C)nn3)CC2)n1 | 70.1* | . | . | . | -1.2 | . | 56.8* | 1.9
COc1ccc(CN2C[C@@H](CO)O[C@@H](n3cnc4c(N5CCN(c6ccccc6)CC5)ncnc43)C2)cc1 | . | -5.1 | 0.8 | -1.4 | . | 1.7 | . | .
C=CCN1C(=O)/C(=C2/Sc3ccc(OC)cc3N2C)SC1=Nc1ccccc1 | 5.4 | 0.9 | 3.4 | 15.5 | -1.5 | 6.5 | . | .
O=C(NC1CCCC1)c1ccc2nc(-c3ccco3)c(-c3ccco3)nc2c1 | 18.9* | 22.3 | 42.8 | -45.4 | -2.1 | -29.0 | 2.7 | 2.0
SMILES | PP1 counter | NadD inh | CSN inh | Rpn11 inh | TPT1 inh | HNF4A DNA FP | PP1 confirm | PP5 counter
COC(=O)N(C)C[C@@H]1OCc2ccccc2-c2c(n(C)c3ccccc23)C(=O)N([C@H](C)CO)C[C@@H]1C | . | -3.6 | -1.9 | -3.7 | . | 0.3 | . | .
CCn1cc(C(=O)O)c(=O)c2cc(F)c(N3CCN(S(=O)(=O)c4ccc(Br)cc4)CC3)cc21 | 19.1* | . | . | . | 1.1 | . | 41.2* | -0.6
Cc1ccc(NC(=O)c2ccccc2NC(=O)CCC(=O)O)cc1 | -3.0 | -4.1 | -6.0 | 2.3 | -0.5 | 0.6 | . | .
NC(=O)c1ccc(N=Nc2c(O)c3ccccc3[nH]c2=O)cc1 | 0.2 | . | . | . | -0.1 | . | . | .
O=C(COC(=O)/C=C/c1ccccc1)Nc1nnc(-c2ccccc2)o1 | 24.4* | 3.5 | 0.8 | 2.8 | -1.0 | -1.8 | 30.0* | -3.6
O=C(CN1CCN(C(=O)c2cccc(S(=O)(=O)N3CCCC3)c2)CC1)Nc1ccc(F)cc1 | 0.8 | -1.4 | 1.6 | -0.9 | . | -2.8 | . | .
COc1cccc(/C=N/Nc2ccc([N+](=O)[O-])cn2)c1O | 34.1* | 1.8 | -1.7 | 2.5 | -3.1 | 3.2 | 24.1* | -0.9
O=C(O)c1ccc2c(c1)C1C=CCC1C(c1ccncc1)N2 (centres undefined) | 6.6 | 1.4 | 5.6 | -1.5 | -2.1 | -4.2 | . | .
O=C(Nc1nc(-c2ccccn2)cs1)c1ccc(Br)s1 | 30.9* | 15.4 | 0.7 | 22.3 | 1.5 | 0.7 | 16.7* | -1.6
O=C(c1ccccc1)N1CCN(C(=O)c2nn3c(C(F)(F)F)cc(-c4ccco4)nc3c2Br)CC1 | 19.4* | 16.0 | 1.6 | 13.5 | 7.5 | 2.6 | -3.0 | -2.8

From PubChem BioAssay
